Results: ChEMBL document CHEMBL1152848, “Penetratin and derivatives acting as antifungal agents” (2009)
Peptide text beside a SMILES is read from it.

Assays:
Assay type in all cases: functional
Candida albicans [1] = test: Antifungal activity against Candida albicans ATCC 10231 assessed as growth inhibition at 100 uM after 24 hrs; conditions: ATCC 10231, 24 h
Outline: (§1)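 Percent growth inhibition in 96-well microdilution, RPMI-1640. Peptide stocks in DMSO (≤2%), diluted to final 200–12.5 µM. Inoculum adjusted to 1-5 × 10^3 CFU/ml, grown beforehand on Sabouraud–chloramphenicol agar 48 h at 30 °C. Compound-free growth control with matching DMSO, plus sterility control. Incubated 24 h at 35 °C in a moist dark chamber, then read by microplate reader. Amphotericin B as 100% inhibition reference. Duplicates.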

Cryptococcus neoformans [2] = test: Antifungal activity against Cryptococcus neoformans ATCC 32264 assessed as growth inhibition at 12.5 uM after 48 hrs; conditions: ATCC 32264, 48 h
Outline: (§2)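 Percent growth inhibition by broth microdilution in RPMI-1640. Peptides were dissolved in DMSO (≤2%) and diluted to final 200–12.5 µM. Inoculum 1-5 × 10^3 CFU/ml, cells maintained on Sabouraud agar. Growth control (medium, inoculum, same DMSO, no compound) and sterility control per strain. Plates held 48 h at 35 °C, moist and dark, then read by microplate reader. Amphotericin B positive control. Duplicate tests.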

Candida albicans [3] = test: Antifungal activity against Candida albicans ATCC 10231 assessed as growth inhibition at 200 uM after 24 hrs; conditions: ATCC 10231, 24 h; outline: as §1
Cryptococcus neoformans [4] = test: Antifungal activity against Cryptococcus neoformans ATCC 32264 assessed as growth inhibition at 200 uM after 48 hrs; conditions: ATCC 32264, 48 h; outline: as §2
Candida albicans [5] = test: Antifungal activity against Candida albicans ATCC 10231 assessed as growth inhibition at 12.5 uM after 24 hrs; conditions: ATCC 10231, 24 h; outline: as §1
Candida albicans [6] = test: Antifungal activity against Candida albicans ATCC 10231 assessed as growth inhibition at 25 uM after 24 hrs; conditions: ATCC 10231, 24 h; outline: as §1
Cryptococcus neoformans [7] = test: Antifungal activity against Cryptococcus neoformans ATCC 32264 assessed as growth inhibition at 25 uM after 48 hrs; conditions: ATCC 32264, 48 h; outline: as §2
Candida albicans [8] = test: Antifungal activity against Candida albicans ATCC 10231 assessed as growth inhibition at 50 uM after 24 hrs; conditions: ATCC 10231, 24 h; outline: as §1
Cryptococcus neoformans [9] = test: Antifungal activity against Cryptococcus neoformans ATCC 32264 assessed as growth inhibition at 50 uM after 48 hrs; conditions: ATCC 32264, 48 h; outline: as §2
Cryptococcus neoformans [10] = test: Antifungal activity against Cryptococcus neoformans ATCC 32264 assessed as growth inhibition at 100 uM after 48 hrs; conditions: ATCC 32264, 48 h; outline: as §2

## H-RKRRKKK-NH2
Candida albicans [1]
  inhibition at 100 µM: 12%
Cryptococcus neoformans [2]
  inhibition at 12.5 µM: 0%
Candida albicans [3]
  inhibition at 200 µM: 43%
Cryptococcus neoformans [4]
  inhibition at 200 µM: 60%
Candida albicans [5]
  inhibition at 12.5 µM: 0%
Candida albicans [6]
  inhibition at 25 µM: 0%
Cryptococcus neoformans [7]
  inhibition at 25 µM: 10%
Candida albicans [8]
  inhibition at 50 µM: 0%
Cryptococcus neoformans [9]
  inhibition at 50 µM: 19%
Cryptococcus neoformans [10]
  inhibition at 100 µM: 14%

## H-RKRRKWKK-NH2
Candida albicans [1]
  inhibition at 100 µM: 13%
Cryptococcus neoformans [2]
  inhibition at 12.5 µM: 0%
Candida albicans [3]
  inhibition at 200 µM: 29%
Cryptococcus neoformans [4]
  inhibition at 200 µM: 100%
Candida albicans [5]
  inhibition at 12.5 µM: 0%
Candida albicans [6]
  inhibition at 25 µM: 0%
Cryptococcus neoformans [7]
  inhibition at 25 µM: 6%
Candida albicans [8]
  inhibition at 50 µM: 0%
Cryptococcus neoformans [9]
  inhibition at 50 µM: 11%
Cryptococcus neoformans [10]
  inhibition at 100 µM: 33%

## CC(=O)N1CCN(c2ccc(OCC3COC(Cn4ccnc4)(c4ccc(Cl)cc4Cl)O3)cc2)CC1 (stereo not given) [KETOCONAZOLE]
Candida albicans [1]
  inhibition at 100 µM: 100%
Cryptococcus neoformans [2]
  inhibition at 12.5 µM: 100%
Candida albicans [3]
  inhibition at 200 µM: 100%
Cryptococcus neoformans [4]
  inhibition at 200 µM: 100%
Candida albicans [5]
  inhibition at 12.5 µM: 100%
Candida albicans [6]
  inhibition at 25 µM: 100%
Cryptococcus neoformans [7]
  inhibition at 25 µM: 100%
Candida albicans [8]
  inhibition at 50 µM: 100%
Cryptococcus neoformans [9]
  inhibition at 50 µM: 100%
Cryptococcus neoformans [10]
  inhibition at 100 µM: 100%

## NCCCC[C@H](NC(=O)[C@H](CCCCN)NC(=O)[C@H](Cc1c[nH]c2ccccc12)NC(=O)[C@@H](N)CCCCN)C(N)=O (H-KWKK-NH2)
Candida albicans [1]
  inhibition at 100 µM: 2%
Cryptococcus neoformans [2]
  inhibition at 12.5 µM: 0%
Candida albicans [3]
  inhibition at 200 µM: 9%
Cryptococcus neoformans [4]
  inhibition at 200 µM: 0%
Candida albicans [5]
  inhibition at 12.5 µM: 0%
Candida albicans [6]
  inhibition at 25 µM: 0%
Cryptococcus neoformans [7]
  inhibition at 25 µM: 0%
Candida albicans [8]
  inhibition at 50 µM: 0%
Cryptococcus neoformans [9]
  inhibition at 50 µM: 0%
Cryptococcus neoformans [10]
  inhibition at 100 µM: 0%

## H-RKWRRKWKK-NH2
Candida albicans [1]
  inhibition at 100 µM: 76%
Cryptococcus neoformans [2]
  inhibition at 12.5 µM: 0%
Candida albicans [3]
  inhibition at 200 µM: 100%
Cryptococcus neoformans [4]
  inhibition at 200 µM: 99%
Candida albicans [5]
  inhibition at 12.5 µM: 15%
Candida albicans [6]
  inhibition at 25 µM: 40%
Cryptococcus neoformans [7]
  inhibition at 25 µM: 16%
Candida albicans [8]
  inhibition at 50 µM: 58%
Cryptococcus neoformans [9]
  inhibition at 50 µM: 14%
Cryptococcus neoformans [10]
  inhibition at 100 µM: 68%

## C[C@@H]1[C@H](O)[C@@H](C)/C=C/C=C/C=C/C=C/C=C/C=C/C=C/[C@H](O[C@@H]2O[C@H](C)[C@@H](O)[C@H](N)[C@@H]2O)C[C@@H]2O[C@](O)(C[C@@H](O)C[C@@H](O)[C@H](O)CC[C@@H](O)C[C@@H](O)CC(=O)O[C@H]1C)C[C@H](O)[C@H]2C(=O)O [AMPHOTERICIN B]
Candida albicans [1]
  inhibition at 100 µM: 100%
Cryptococcus neoformans [2]
  inhibition at 12.5 µM: 100%
Candida albicans [3]
  inhibition at 200 µM: 100%
Cryptococcus neoformans [4]
  inhibition at 200 µM: 100%
Candida albicans [5]
  inhibition at 12.5 µM: 100%
Candida albicans [6]
  inhibition at 25 µM: 100%
Cryptococcus neoformans [7]
  inhibition at 25 µM: 100%
Candida albicans [8]
  inhibition at 50 µM: 100%
Cryptococcus neoformans [9]
  inhibition at 50 µM: 100%
Cryptococcus neoformans [10]
  inhibition at 100 µM: 100%

## N=C(N)NCCC[C@H](N)C(=O)N[C@@H](CCC(N)=O)C(=O)N[C@@H](CCCCN)C(=O)N[C@@H](CCCCN)C(N)=O (H-RQKK-NH2)
Candida albicans [1]
  inhibition at 100 µM: 0%
Cryptococcus neoformans [2]
  inhibition at 12.5 µM: 32%
Candida albicans [3]
  inhibition at 200 µM: 6%
Cryptococcus neoformans [4]
  inhibition at 200 µM: 100%
Candida albicans [5]
  inhibition at 12.5 µM: 0%
Candida albicans [6]
  inhibition at 25 µM: 0%
Cryptococcus neoformans [7]
  inhibition at 25 µM: 62%
Candida albicans [8]
  inhibition at 50 µM: 0%
Cryptococcus neoformans [9]
  inhibition at 50 µM: 92%
Cryptococcus neoformans [10]
  inhibition at 100 µM: 100%

## H-WKQKNIKWRFRQKMIR-NH2
Candida albicans [1]
  inhibition at 100 µM: 52%
Cryptococcus neoformans [2]
  inhibition at 12.5 µM: 0%
Candida albicans [3]
  inhibition at 200 µM: 60%
Cryptococcus neoformans [4]
  inhibition at 200 µM: 96%
Candida albicans [5]
  inhibition at 12.5 µM: 0%
Candida albicans [6]
  inhibition at 25 µM: 0%
Cryptococcus neoformans [7]
  inhibition at 25 µM: 28%
Candida albicans [8]
  inhibition at 50 µM: 0%
Cryptococcus neoformans [9]
  inhibition at 50 µM: 36%
Cryptococcus neoformans [10]
  inhibition at 100 µM: 92%

## CC[C@H](C)[C@H](NC(=O)[C@H](CCCCN)NC(=O)[C@@H](NC(=O)[C@H](CCC(N)=O)NC(=O)[C@@H](N)CCCNC(=N)N)[C@@H](C)CC)C(=O)N[C@@H](Cc1c[nH]c2ccccc12)C(=O)N[C@@H](Cc1ccccc1)C(=O)N[C@@H](CCC(N)=O)C(=O)N[C@@H](CC(N)=O)C(=O)N[C@@H](CCCNC(=N)N)C(=O)N[C@@H](CCCNC(=N)N)C(=O)N[C@@H](CCSC)C(=O)N[C@@H](CCCCN)C(=O)N[C@@H](Cc1c[nH]c2ccccc12)C(=O)N[C@@H](CCCCN)C(=O)N[C@@H](CCCCN)C(N)=O [PENETRATIN]
Candida albicans [1]
  inhibition at 100 µM: 100%
Cryptococcus neoformans [2]
  inhibition at 12.5 µM: 90%
Candida albicans [3]
  inhibition at 200 µM: 100%
Cryptococcus neoformans [4]
  inhibition at 200 µM: 100%
Candida albicans [5]
  inhibition at 12.5 µM: 4%
Candida albicans [6]
  inhibition at 25 µM: 91%
Cryptococcus neoformans [7]
  inhibition at 25 µM: 100%
Candida albicans [8]
  inhibition at 50 µM: 95%
Cryptococcus neoformans [9]
  inhibition at 50 µM: 100%
Cryptococcus neoformans [10]
  inhibition at 100 µM: 100%

## H-RKFRRKFKK-NH2
Candida albicans [1]
  inhibition at 100 µM: 44%
Cryptococcus neoformans [2]
  inhibition at 12.5 µM: 0%
Candida albicans [3]
  inhibition at 200 µM: 61%
Cryptococcus neoformans [4]
  inhibition at 200 µM: 73%
Candida albicans [5]
  inhibition at 12.5 µM: 0%
Candida albicans [6]
  inhibition at 25 µM: 23%
Cryptococcus neoformans [7]
  inhibition at 25 µM: 9%
Candida albicans [8]
  inhibition at 50 µM: 33%
Cryptococcus neoformans [9]
  inhibition at 50 µM: 13%
Cryptococcus neoformans [10]
  inhibition at 100 µM: 11%
